Data from ChEMBL document CHEMBL1833887, “Synthesis and evaluation of 7-substituted 4-aminoquinoline analogues for antimalarial activity” (J Med Chem, 2011).
≈ marks a conversion by molar mass, not a printed value.

Experiments:
Plasmodium falciparum [1] = assay: Antimalarial activity against chloroquine-resistant Plasmodium falciparum K1 infected in human erythrocytes assessed as reduction in parasitemia after 72 hrs by spectrophotometry; assay type: functional, organism-based; conditions: K1, 72 h
[2] = Permeability of the compound at pH 7.4 after 30 mins by PAMPA; assay type: ADME; conditions: read-out: permeability
In short: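 PAMPA at pH 7.4. A 10 mM DMSO stock is diluted into system solution buffer; its UV spectrum serves as reference. Membrane painted with GIT lipid, acceptor chamber holds acceptor solution buffer. Sandwich stirred for 30 min, aqueous boundary layer set to 40. Donor and acceptor UV spectra read at 250–500 nm. Permeability coefficient from the AUCs of reference, donor and acceptor. Single experiment in triplicate.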

Plasmodium falciparum [3] = assay: Ratio of EC50 for chloroquine-resistant Plasmodium falciparum K1 infected in human erythrocytes to EC50 for chloroquine-sensitive Plasmodium falciparum 3D7 infected in human erythrocytes; assay type: functional
[4] = Dissociation constant, pKa of the compound; assay type: physicochemical
HepG2 = assay: Cytotoxicity against human HepG2 cells assessed as intracellular ATP level after 72 hrs by Celltiter-Glo luminescent assay; assay type: cell-based; conditions: HepG2, 72 h
[5] = Ratio of EC50 for human HepG2 cells to EC50 for Plasmodium falciparum K1 infected in human erythrocytes
[6] = Solubility of the compound at pH 7.4 after 18 hrs by UV spectroscopic analysis; assay type: physicochemical; conditions: buffer
In short: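 Kinetic solubility. A 10 mM stock is diluted 1:100 into PBS pH 7.4 and incubated 18 h at room temperature, then filtered; the filtrate is mixed 1:1 with 1-propanol. UV spectrum (250–500 nm) compared by AUC with a 1-propanol/PBS reference. Single experiment in triplicate.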

Plasmodium falciparum [7] = assay: Antimalarial activity against chloroquine-sensitive Plasmodium falciparum 3D7 infected in human erythrocytes assessed as reduction in parasitemia after 72 hrs by spectrophotometry; assay type: functional, organism-based; conditions: 3D7, 72 h
[8] = Ratio of EC50 for human HepG2 cells to EC50 for Plasmodium falciparum 3D7 infected in human erythrocytes

SMILES	EC50 (Plasmodium falciparum [1]) [nM]	Papp at 0.5 h [2] [×10⁻⁶ cm/s]	Ratio EC50 (Plasmodium falciparum [3])	pKa [4]	EC50 (HepG2) [nM]	Ratio EC50 [5]	solubility at 18 h [6] [µM]	EC50 (Plasmodium falciparum [7]) [nM]	Ratio EC50 [8]
COc1ccc(F)cc1CNCCCNc1ccnc2cc(-c3ccc(C(C)(C)C)cc3)ccc12	1590	237	11	9.47	620	0.4	32 (≈ 15.1 µg/mL)	144	4.3
COc1cccc(CNCCCNc2ccnc3cc(-c4ccccc4)ccc23)c1O	1940	237	212.7	9.47	3210	1.7	32 (≈ 13.2 µg/mL)	9	353
CCC(CC)c1ccc2c(NCCCNCc3cccc(OC)c3O)ccnc2c1	273	23	68.3	9.47	410	1.5	4.2 (≈ 1.71 µg/mL)	4	103.3
COc1cccc(CNCCCNc2ccnc3cc(Cc4cc(C)cc(C)c4)ccc23)c1O	1360	23	160	9.47	2680	2	4.2 (≈ 1.91 µg/mL)	9	315.8
Cc1cc(C)cc(Cc2ccc3c(NCCCNCc4ccco4)ccnc3c2)c1	678	23	77	9.47	6270	9.2	4.2 (≈ 1.68 µg/mL)	9	712.1
COc1cccc(CNCCCNc2ccnc3cc(Cc4ccc(C#N)cc4)ccc23)c1O	5440	23	514	9.47	7150	1.3	4.2 (≈ 1.9 µg/mL)	11	674.8
COc1ccc(F)cc1CNCCCNc1ccnc2cc(Cc3ccccc3)ccc12	1420	23	129.5	9.47	7990	5.6	4.2 (≈ 1.8 µg/mL)	11	726.7
COc1cccc(CNCCCNc2ccnc3cc(Cc4ccc(F)cc4Cl)ccc23)c1O	5140	23	404.4	9.47	2350	0.5	4.2 (≈ 2.02 µg/mL)	13	185.4
c1ccc(CCc2ccc3c(NCCCNCc4ccc5c(c4)OCO5)ccnc3c2)cc1	1530	23	117.1	9.47	4980	3.2	4.2 (≈ 1.85 µg/mL)	13	380.3
COc1cccc(CNCCCNc2ccnc3cc(Cc4ccc(F)cc4)ccc23)c1O	7150	23	473.5	9.47	4780	0.7	4.2 (≈ 1.87 µg/mL)	15	316.6
COc1cccc(CNCCCNc2ccnc3cc(CCc4ccccc4)ccc23)c1O	5520	23	324.5	9.47	6800	1.2	4.2 (≈ 1.85 µg/mL)	17	400
COc1cccc(CNCCCNc2ccnc3cc(Cc4ccccc4)ccc23)c1O	6970	23	400.6	9.47	5720	0.8	4.2 (≈ 1.8 µg/mL)	17	328.6
COc1cccc(CNCCCNc2ccnc3cc(C4CCCCC4)ccc23)c1O	16000	23	864.9	9.47	1080	0.1	4.2 (≈ 1.76 µg/mL)	19	58.1
Fc1ccc(Cc2ccc3c(NCCCNCc4ccco4)ccnc3c2)c(Cl)c1	1220	23	62.1	9.47	5730	4.7	4.2 (≈ 1.78 µg/mL)	20	290.8
COc1cccc(CNCCCNc2ccnc3cc(CC(C)C)ccc23)c1O	8130	23	402.5	9.47	2920	0.4	4.2 (≈ 1.65 µg/mL)	20	144.5
COc1cccc(CNCCCNc2ccnc3cc(CCC(C)C)ccc23)c1O	8000	23	365.3	9.47	5390	0.7	4.2 (≈ 1.71 µg/mL)	22	245.9
N#Cc1ccc(Cc2ccc3c(NCCCNCc4ccc5c(c4)OCO5)ccnc3c2)cc1	3070	23	136.4	9.47	6080	2	4.2 (≈ 1.89 µg/mL)	23	270.2
COc1cccc(CNCCCNc2ccnc3cc(Cc4cccc(C(F)(F)F)c4)ccc23)c1O	2190	23	87.9	9.47	1720	0.8	4.2 (≈ 2.08 µg/mL)	25	69
Fc1ccc(Cc2ccc3c(NCCCNCc4ccc5c(c4)OCO5)ccnc3c2)c(Cl)c1	953	23	35.9	9.47	16000	16.8	4.2 (≈ 2.01 µg/mL)	27	603.8
CCC(CC)c1ccc2c(NCCCNCc3ccc4c(c3)OCO4)ccnc2c1	1060	23	39.5	9.47	6350	6	4.2 (≈ 1.7 µg/mL)	27	235.1
CC(C)CCc1ccc2c(NCCCNCc3ccc4c(c3)OCO4)ccnc2c1	206	23	7.6	9.47	2800	13.5	4.2 (≈ 1.7 µg/mL)	27	103.1
COc1ccc(F)cc1CNCCCNc1ccnc2cc(Cc3ccc(C#N)cc3)ccc12	770	23	27.5	9.47	6050	7.9	4.2 (≈ 1.91 µg/mL)	28	216.2
COc1ccc(F)cc1CNCCCNc1ccnc2cc(Cc3cc(C)cc(C)c3)ccc12	794	23	23.1	9.47	940	1.2	4.2 (≈ 1.92 µg/mL)	34	27.4
